Activity calls are given as the source filed them. The rule behind the calls is not given here.
Tests used:
[1] = tested on: A549; test: Antiproliferative activity against human A549 cells after 72 hrs by MTT assay; type: functional, cell-based; details: A549, 72 h
In short: (§1)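 MTT proliferation assay in HL-60 and A549 cells; IC50 taken as concentration giving 50% inhibition of cell proliferation, reported as mean ± SD of three determinations.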

[2] = Antioxidant activity assessed as protection against […]-induced pBR322 DNA strand breakage at 20 uM after 1 hr using ethidium bromide staining by agarose gel electrophoresis analysis; type: functional
In short: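 Supercoiled plasmid pBR322 DNA (100 ng/25 µl) incubated with 10 mM AAPH plus 20 µM test compound in 10 mM PBS, pH 7.4, 37 °C, 1 h; strand breakage (supercoiled vs open circular/linear forms) read by agarose gel electrophoresis. Controls: DNA alone (native) and DNA with AAPH.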

[3] = tested on: HL-60; test: Antiproliferative activity against human HL60 cells after 48 hrs by MTT assay; type: functional, cell-based; details: HL-60, 48 h; in short: as §1
[4] = tested on: A549; test: Induction of apoptosis in human A549 cells assessed as changes in cell morphology after 24 hrs by Hoechst-33258/propodium iodide staining based fluorescence microscopy; type: functional
In short: (§2)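 A549 cells treated with culture medium or 5, 10 and 15 µM compound for 24 h, then nuclear-stained with Hoechst 33258/propidium iodide and viewed by fluorescence microscopy (200×). Living cells scored as smooth blue nuclei; early apoptotic cells as blue with bright specks of condensed chromatin. Representative of three separate experiments.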

[5] = tested on: A549; test: Induction of early apoptosis in human A549 cells assessed as reduction of living cells after 24 hrs by Hoechst-33258/propodium iodide staining based fluorescence microscopy; type: functional, cell-based; in short: as §2
[6] = tested on: A549; test: Induction of apoptosis in human A549 cells assessed as condensed chromatin after 24 hrs by Hoechst-33258/propodium iodide staining based fluorescence microscopy; type: functional, cell-based; in short: as §2
[7] = tested on: A549; test: Cell cycle arrest in human A549 cells assessed as accumulation at G0/G1 phase at 10 uM after 24 hrs using propidium iodide staining by flow cytometric analysis (reference value: 70.68 %); type: functional
[8] = tested on: A549; test: Cell cycle arrest in human A549 cells assessed as accumulation at S phase at 10 uM after 24 hrs using propidium iodide staining by flow cytometric analysis (reference value: 21.16 %); type: functional
[9] = tested on: A549; test: Cell cycle arrest in human A549 cells assessed as accumulation at G2/M phase at 10 uM after 24 hrs using propidium iodide staining by flow cytometric analysis (reference value: 8.16 %); type: functional
[10] = tested on: A549; test: Cell cycle arrest in human A549 cells assessed as accumulation at G0/G1 phase at 15 uM after 24 hrs using propidium iodide staining by flow cytometric analysis (reference value: 70.68 %); type: functional
[11] = tested on: A549; test: Cell cycle arrest in human A549 cells assessed as accumulation at S phase at 15 uM after 24 hrs using propidium iodide staining by flow cytometric analysis (reference value: 21.16 %); type: functional
[12] = tested on: A549; test: Cell cycle arrest in human A549 cells assessed as accumulation at G2/M phase at 15 uM after 24 hrs using propidium iodide staining by flow cytometric analysis (reference value: 8.16 %); type: functional
[13] = tested on: A549; test: Cell cycle arrest in human A549 cells assessed as accumulation at G0/G1 phase at 20 uM after 24 hrs using propidium iodide staining by flow cytometric analysis (reference value: 70.68 %); type: functional
[14] = tested on: A549; test: Cell cycle arrest in human A549 cells assessed as accumulation at S phase at 20 uM after 24 hrs using propidium iodide staining by flow cytometric analysis (reference value: 21.16 %); type: functional
[15] = tested on: A549; test: Cell cycle arrest in human A549 cells assessed as accumulation at G2/M phase at 20 uM after 24 hrs using propidium iodide staining by flow cytometric analysis (reference value: 8.16 %); type: functional
[16] = tested on: A549; test: Cell cycle arrest in human A549 cells assessed as accumulation at G0/G1 phase at 30 uM after 24 hrs using propidium iodide staining by flow cytometric analysis (reference value: 70.68 %); type: functional
[17] = tested on: A549; test: Cell cycle arrest in human A549 cells assessed as accumulation at S phase at 30 uM after 24 hrs using propidium iodide staining by flow cytometric analysis (reference value: 21.16 %); type: functional
[18] = tested on: A549; test: Cell cycle arrest in human A549 cells assessed as accumulation at G2/M phase at 30 uM after 24 hrs using propidium iodide staining by flow cytometric analysis (reference value: 8.16 %); type: functional
[19] = tested on: A549; test: Cell cycle arrest in human A549 cells assessed as accumulation at G0/G1 phase at 40 uM after 24 hrs using propidium iodide staining by flow cytometric analysis (reference value: 70.68 %); type: functional
[20] = tested on: A549; test: Cell cycle arrest in human A549 cells assessed as accumulation at S phase at 40 uM after 24 hrs using propidium iodide staining by flow cytometric analysis (reference value: 21.16 %); type: functional
[21] = tested on: A549; test: Cell cycle arrest in human A549 cells assessed as accumulation at G2/M phase at 40 uM after 24 hrs using propidium iodide staining by flow cytometric analysis (reference value: 8.16 %); type: functional
[22] = tested on: HL-60; test: Antiproliferative activity against human HL60 cells after 48 hrs by MTT assay relative to resveratrol; type: functional
[23] = tested on: A549; test: Antiproliferative activity against human A549 cells after 72 hrs by MTT assay relative to resveratrol; type: functional

SMILES | IC50 [1] | Activity [2] | IC50 [3] | other results
COc1cc(-c2cc3cc(O)c(O)cc3oc2=O)ccc1O | 43.4 µM | – | – | –
O=c1oc2cc(O)ccc2cc1-c1ccc(O)cc1 | > 200 µM | Active | > 200 µM | –
O=c1oc2cc(O)c(O)cc2cc1-c1ccccc1 | 27 µM | Active | 14 µM | –
COc1cc2cc(-c3ccc(O)cc3)c(=O)oc2cc1O | 7.5 µM | inactive | 5.2 µM | Activity [4]: Dose-dependent effect; Activity [5]: Dose-dependent effect; Activity [6]: Dose-dependent effect; Activity [7]: 71.45%; Activity [8]: 11.95%; Activity [9]: 16.6%; Activity [10]: 34.49%; Activity [11]: 19.86%; Activity [12]: 40.65%; Activity [13]: 11.82%; Activity [14]: 18.1%; Activity [15]: 70.08%; Activity [16]: 9.62%; Activity [17]: 9.43%; Activity [18]: 80.95%; Activity [19]: 7.11%; Activity [20]: 8.86%; Activity [21]: 84.03%; fold change (FC) [22]: 7; fold change (FC) [23]: 16
O=c1oc2cc(O)ccc2cc1-c1ccc(O)c(O)c1 | 85 µM | – | 42.1 µM | –
O=c1oc2cc(O)c(O)cc2cc1-c1ccc(O)c(O)c1 | 48.8 µM | Active | 22.1 µM | –
O=c1oc2cc(O)ccc2cc1-c1cc(O)cc(O)c1 | > 200 µM | – | 127 µM | –
COc1cc2cc(-c3ccc(O)cc3)c(=O)oc2c(OC)c1O | 45.8 µM | Active | 25.1 µM | –
O=c1oc2ccccc2cc1-c1ccc(O)cc1 | > 200 µM | – | > 200 µM | –
COc1cc(-c2cc3cc(OC)c(O)cc3oc2=O)ccc1O | 21.4 µM | Active | 24.3 µM | –
O=c1oc2cc(O)ccc2cc1-c1ccccc1 | > 200 µM | – | > 200 µM | –
COc1cc(-c2cc3ccc(O)cc3oc2=O)ccc1O | > 200 µM | Active | 91.7 µM | –
O=c1oc2cc(O)c(O)cc2cc1-c1ccc(O)cc1 | 42.5 µM | Active | 25 µM | –
Oc1ccc(/C=C/c2cc(O)cc(O)c2)cc1 [RESVERATROL] | 120 µM | – | – | –
COc1cc2cc(-c3cc(OC)c(OC)c(OC)c3)c(=O)oc2c(OC)c1O | > 200 µM | Active | 72.2 µM | –

Reference: ChEMBL document CHEMBL1914408, “Synthesis and biological evaluation of hydroxylated 3-phenylcoumarins as antioxidants and antiproliferative agents” (Bioorg Med Chem Lett, 2011)
